Results collected from several papers.
Each line is one published result; the experiments were not run side by side.

With `COCC1=N[C@@]2(O)[C@H](C(=O)N(C)OC)[C@@H](c3ccccc3)[C@]3(c4ccc(OC)cc4)Oc4cc(OC)cc(OC)c4[C@]23N1` the half-life was 74.7 min (metabolic stability; male Sprague-Dawley rat, liver microsomes; 1 µM, pH 7.4).
For `C[C@]12CC[C@H]3[C@@H](CC=C4CC(O)CC[C@@]43CO)[C@@H]1CCC2O` (stereo partly shown), the half-life was 19.9 min (metabolic stability; rat, liver microsomes).
For `NCCNC(=O)O[C@H]1CCC[C@@]2(C1)OOC1(O2)C2CC3CC(C2)CC1C3` (stereo partly shown), the AUC(0-inf) was 757 ng·h/mL (male CD-1 mouse, plasma; intravenous, 3 mg/kg).
For `CN1CC[C@H]2c3nc4ccc(Cl)cc4c(=O)n3CC[C@H]21` (racemic), the CC50 was greater than 20 µM (SH-SY5Y; cell growth or viability, ATP luminescence).
With `CONC(=O)[C@H]1[C@@H](O)[C@@]2(O)c3c(OC)cc(OC)cc3O[C@@]2(c2ccc(OC)cc2)[C@@H]1c1ccccc1` the half-life was 58.3 min (metabolic stability; rat, liver microsomes).
The AUC of `CNC(=O)c1ccc(-c2cnn3ccc(C(=O)N(C)c4ccc(Cl)c(C(=O)OC)c4)cc23)cc1` is reported as 9.1 ng·h/mL (female C57BL/6 mouse, plasma; oral, 10 mg/kg/day).
`C[C@]12CC[C@H]3[C@@H](CCC4=CC(=O)CC[C@@]43C)[C@@H]1CC[C@@H]2O` has a half-life of 2.92 min (metabolic stability; Sprague-Dawley rat, hepatocytes; 1 µM).
`CNC(=O)c1ccc(-c2cnn3ccc(C(=O)N(C)c4ccc(Cl)c(C(=O)O)c4)cc23)cc1` has an AUC of 34 ng·h/mL (female C57BL/6 mouse, plasma; oral, 10 mg/kg/day).
`COc1cc(Cl)cc2c(=O)n3c(nc12)[C@@H]1CCCN(C)[C@@H]1CC3` (racemic) gave a CC50 of greater than 20 µM (SH-SY5Y; cell growth or viability, ATP luminescence; 72 h).
`Cn1nccc1[C@]1(CNC(=O)c2ccc(F)c(F)c2-c2ccc(C(F)(F)F)cc2)NC(=O)NC1=O` gave a bioavailability of 132% (male C57BL/6 mouse, plasma; oral, 1 mg/kg).
`C=CS(=O)(=O)c1ccc(Nc2nc(OCC3CCCCC3)c3nc[nH]c3n2)cc1` has an AUC(0-t) of 137 ng·h/mL (male BALB/c mouse, plasma; intraperitoneal, 20 mg/kg, single dose).
`CN1CCN(S(=O)(=O)c2cc([N+](=O)[O-])ccc2N(CCOS(C)(=O)=O)CCOS(C)(=O)=O)CC1` has an AUC(0-inf) of 0.5 µM·h (female SCID mouse, plasma; intraperitoneal, 5 mg/kg).
`CC(C)C[C@H](NC(=O)[C@H](Cc1ccccc1)NC(=O)[C@H](Cc1ccccc1)NC(=O)Cc1ccc(-c2ccccc2)cc1)C(=O)N[C@@H](CCCCN)C(=O)N[C@@H](CCCNC(=N)N)C(=O)N[C@H](C(=O)N[C@@H](Cc1c[nH]c2ccccc12)C(=O)N[C@@H](CCCCN)C(=O)N[C@@H](CCCNC(=N)N)C(=O)O)C(C)C` has a half-life of 5.12 min (metabolic stability; rat, liver microsomes; 1 µM).
